Compound activity (PubChem BioAssay)
HePTP inh: inhibitors of human HePTP phosphatase, primary screen, biochemical, absorbance, leukemia target | Tyrosine-protein phosphatase non-receptor type 7 (Homo sapiens), P35236 | recombinant HePTP phosphatase activity, OD absorbance | inhibition, % at 20 µM | 110,000 tested, 0.64% active | AID 521, 2006; in the data active = inhibition above about 50%; inconclusive = no clear call, values can overlap the other calls
Ecoli tolC: growth inhibitors of E. coli tolC mutant, primary screen, strain BW25113 ΔtolC::kan, 384-well; OD615; growth inhibition, % at 10 µM (by protocol); 65,000 tested, 2.2% active; AID 573, 2007;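 active = growth inhibition at or above a cutoff equal to the mean over every tested compound plus 3 SD, cut at about 60% in these data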;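 note: growth measured after 20 h incubation at 37 °C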
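Assay system: tolC-deleted E. coli BW25113. Medium: kanamycin-containing LB broth (50 µg/mL). Dosing: 10 µM final, single dose. Timing: bacterial growth with compound for 20 h at 37 °C. Detection: A615 absorbance measurement. Read-out basis: growth inhibition in percent.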
PostGolgi ctrl: growth inhibition of yeast control strain, primary screen, counter-screen for post-Golgi transport modulator project | efflux-deficient yeast background strain, growth absorbance A615, 16 h | 98,000 tested, 5% active | inhibition, % at 10 µM
Ecoli WT expand: growth inhibitors of wild-type E. coli, primary screen, strain BW25113, expanded library, OD600; OD600 absorbance; 98,000 tested, 0.15% active; AID 710, 2007; growth inhibition, % at 100 µM;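 active = growth inhibition above about 50% at one test dose, limit read from the data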;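 note: growth measured after 20 h incubation at 37 °C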
PLAP activator: PLAP enzyme activators, biochemical, luminescence, HTS. Alkaline phosphatase, placental type (Homo sapiens), P05187. purified PLAP enzyme, luminescent substrate read-out; active compounds read high. activation fold at 20 µM. 96,000 tested, 1.2% active; in the data active = activation fold above about 2
Target sequence (P05187 whole entry, looked up): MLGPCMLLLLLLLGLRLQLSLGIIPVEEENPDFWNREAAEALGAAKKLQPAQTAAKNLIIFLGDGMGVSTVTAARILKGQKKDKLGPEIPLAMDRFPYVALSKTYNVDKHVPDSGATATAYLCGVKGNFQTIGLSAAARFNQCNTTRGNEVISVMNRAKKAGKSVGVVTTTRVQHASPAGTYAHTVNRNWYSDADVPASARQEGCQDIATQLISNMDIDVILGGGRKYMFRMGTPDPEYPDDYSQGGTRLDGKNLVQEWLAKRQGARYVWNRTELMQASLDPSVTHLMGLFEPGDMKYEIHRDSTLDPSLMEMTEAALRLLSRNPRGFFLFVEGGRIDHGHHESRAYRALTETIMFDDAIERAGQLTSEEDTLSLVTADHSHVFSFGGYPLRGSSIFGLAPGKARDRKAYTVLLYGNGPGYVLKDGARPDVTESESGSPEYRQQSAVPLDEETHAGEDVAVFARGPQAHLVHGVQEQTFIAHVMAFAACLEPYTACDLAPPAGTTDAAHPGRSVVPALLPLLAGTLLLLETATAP
PostGolgi yeast: phenotypic screen on post-Golgi transport, primary screen. post-Golgi transport phenotypic cell assay. 98,000 tested, 0.9% active. AID 739, 2007. inhibition, % at 10 µM;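 note: yeast cells grown in 1536-well plates; yeast grown about 18 h at 30C before absorbance read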
Hits are given with their value; – = inactive; ? = inconclusive; · = not tested or not shown. Sampled rows, rich in hits. Any-hit rate of the full collection: about 5.5%. Cut-off read from the data, not from the text of the source, unless noted: active = inhibition above about 30%; inactive = the rest.

SMILES	HePTP inh	Ecoli tolC	PostGolgi ctrl	Ecoli WT expand	PLAP activator	PostGolgi yeast
COc1ccc(C2c3c(c4ccccc4oc3=O)Oc3c2c(=O)oc2ccccc32)cc1	–	·	·	·	·	·
COc1ccc(O)c(CN2CCN(Cc3ccc(C)cc3)CC2)c1	–	·	·	·	·	·
CCC(C)(C)n1nnnc1C(c1cccs1)N1CC=C(c2ccc(F)cc2)CC1 (stereo unspecified)	–	–	41	–	–	–
O=c1[nH]c(=S)n(Cc2ccco2)c(O)c1C=NCc1cccs1	·	·	36	–	–	–
COc1cccc(CN2CCN(Cc3cc(Br)ccc3O)CC2)c1	–	·	·	·	·	·
CCC(C)N1CCN(Cc2ccc(OC)c(OC)c2OC)CC1 (stereo unspecified)	–	·	·	·	·	·
CCCCn1c(O)c(C(C)=Nc2cccc(C(=O)O)c2)c(=O)[nH]c1=O	–	–	–	–	–	–
COc1cc(C=C2C(=O)NC(=O)NC2=O)cc(Cl)c1O	–	·	·	·	·	·
CCC(CC)N1CCN(Cc2ccc(OC)c(OC)c2OC)CC1	–	·	·	·	·	·
CCOC(=O)c1c(-c2ccc(OC)cc2)oc2ccc(OC(=O)N(C)C)cc12	–	68	–	–	–	–
O/N=C1/C(=C/c2ccccc2)N2CCC1CC2	–	·	·	·	·	·
O=C(Cc1ccccc1)Oc1cccc(N2C(=O)CCC2=O)c1	–	–	33	–	–	–
Cc1nn(-c2ccccc2)c(Cl)c1C1C(C#N)=C(N)Oc2c1c(=O)oc1ccccc21 (stereo unspecified)	–	68	31	–	–	–
CCCCn1c(O)c(C(C)=Nc2ccc(OCC)cc2)c(=O)[nH]c1=O	–	–	–	–	–	52
Cc1ccc2nc3c(cc2c1)CC1(C(=O)N(C)C(=O)N(C)C1=O)C1COCCN31 (stereo unspecified)	–	–	32	–	–	–
COc1ccccc1CCNC1CCC(C(C)(C)C)CC1 (stereo unspecified)	·	·	–	–	–	–
CC(C)CCn1c(=O)c(C(=O)Nc2nc3ccc(Br)cc3s2)c(O)c2ccccc21	–	·	·	·	·	·
CCC(=O)c1c(O)n(C2CCCCCC2)c(=O)[nH]c1=O	–	–	–	–	–	–
COc1ccccc1-n1c(/C=C\c2ccccc2[N+](=O)[O-])nc2ccccc2c1=O	–	·	·	·	·	·
Fc1ccc(C2=CCN(C(c3cccs3)c3nnnn3CCc3ccccc3)CC2)cc1 (stereo unspecified)	·	·	43	–	–	–
COc1ccccc1OCC(=O)Nc1ccc(Cl)cc1C(=O)c1ccccc1	·	·	40	–	–	–
Cc1nc2ccccc2n1C1CCN(Cc2nnnn2CCc2ccccc2)CC1	–	–	39	–	–	–
O=C(COc1ccc(Cl)cc1Cl)N1CCN(C/C=C/c2ccccc2)CC1	·	·	66	–	–	104
O=C(c1ccco1)c1cn(Cc2ccc(Cl)cc2)c2ccccc12	·	·	–	–	–	–
CN1/C(=C\C=C\C2=[N+](C)c3ccc4ccccc4c3C2(C)C)C(C)(C)c2ccccc21	·	·	100	84	–	101
SMILES	HePTP inh	Ecoli tolC	PostGolgi ctrl	Ecoli WT expand	PLAP activator	PostGolgi yeast
Cc1cccnc1-n1c(-c2ccc(Cl)cc2Cl)nc2ccccc2c1=O	–	·	·	·	·	·
CCN(CC)c1ccc(CN2CC=C(c3ccc(F)cc3)CC2)cc1	·	·	–	–	–	60
COc1cc2c(cc1OC)CC(C)(C)[N+](C)=C2	–	·	·	·	·	·
CCCCN1C(=O)NC(=O)C2(Cc3c(nc4c(C)cccn4c3=O)N3CCc4ccccc4C32)C1=O (stereo unspecified)	–	98	39	–	–	–
O=c1[nH]c(=S)n(-c2ccccc2F)c(O)c1C=C1C=CC=N1	103	·	·	·	·	·
O=c1c2ccccc2nc(-c2ccccn2)n1-c1ccc(Cl)cc1	–	·	·	·	·	·
N#CC1=C(N)Oc2c(c(=O)oc3ccccc23)C1c1ccccc1 (stereo unspecified)	–	·	·	·	·	·
O=C(N/N=C1/CN2CCC1CC2)c1ccc(O)cc1	–	·	·	·	·	·
CCCCCCN=C(C)c1c(O)n(Cc2ccccc2)c(=O)[nH]c1=O	·	·	35	–	–	–
CCC(=Nc1ccc(OC)cc1OC)c1c(O)n(C2CCCCC2)c(=O)[nH]c1=O	–	77	48	–	–	71
CC(=O)C(C)Oc1cc(C)cc2oc(=O)c3c(c12)CCCC3 (stereo unspecified)	–	·	·	·	·	·
O=c1[nH]c(=O)n(CCC2=CCCCC2)c(O)c1C=NCCCn1ccnc1	–	–	–	–	2.1	–
COc1ccccc1OCCCn1cc(C(=O)c2ccco2)c2ccccc21	–	–	49	–	–	–
CC(C)(C)c1cc(C=C2C(=O)NC(=S)NC2=O)cc(C(C)(C)C)c1O	–	·	·	·	·	·
O=C(CF)NC(=C(Cl)Cl)P(=O)(c1ccccc1)c1ccccc1	103	·	·	·	·	·
CN1C(=O)NC(=O)/C(=C/c2ccc(-c3ccc([N+](=O)[O-])cc3Br)o2)C1=O	–	·	·	·	·	·
CCCCCCOc1ccc(CN2CCN(CCO)CC2)cc1	–	–	31	–	–	89
O=c1[nH]c(=S)n(CCC2=CCCCC2)c(O)c1C=NCCCn1ccnc1	·	·	–	–	–	–
Cc1ccc(C2C(S(C)(=O)=O)=C(O)C(=O)N2c2ccccc2)cc1 (stereo unspecified) (tested in a mixture with another compound)	–	75	–	–	–	–
c1ccc2[nH]c(CCNC3CCCCC3)nc2c1	–	–	–	–	2.7	–
Cc1ccc2c(c1)CC1(CN2C)C(=O)NC(=O)N(C(C)C)C1=O (stereo unspecified)	–	–	–	–	–	–
N#CC(C#N)=Cc1cc([N+](=O)[O-])ccc1Cl	–	·	·	·	·	·
CCOC(=O)c1c(C)n(CC(C)C)c2ccc(O)cc12	–	·	·	·	·	·
Fc1ccc2c(c1)nnn2C1CCN(Cc2nnnn2CCc2ccccc2)CC1	–	–	–	–	–	–
O=C1/C(=C/c2ccc(O)cc2)N2CCC1CC2	–	·	·	·	·	·
SMILES	HePTP inh	Ecoli tolC	PostGolgi ctrl	Ecoli WT expand	PLAP activator	PostGolgi yeast
CCN1CCN(C(=O)COc2ccc3c(c2)C(=O)CC2(CCN(C(C)=O)CC2)O3)CC1	·	·	–	–	2.7	–
CCC(=NCc1cccnc1)c1c(O)n(C2CCCCC2)c(=O)[nH]c1=O	–	–	–	–	–	–
CCn1nc(-c2ccccc2)nc2c(=O)n(C)c(=O)nc1-2	?	100	102	–	·	106
O=C(Cc1ccccc1)OCCN1CCCCC1	–	–	–	–	–	–
COc1ccc(-n2c(-c3cccnc3)nc3ccccc3c2=O)cc1	–	·	·	·	·	·
CCC(=NCc1ccco1)c1c(O)n(C2CCCCC2)c(=O)[nH]c1=O	–	–	45	–	–	–
Cc1ccc2c(c1)CC1(CN2C)C(=O)NC(=O)N(CCC2=CCCCC2)C1=O (stereo unspecified)	–	–	40	–	–	–
ClCCNc1nc2ccc(Cl)cc2[nH]1	·	·	–	54	–	–
CN1CCc2nc3sc(C(=O)NC(C)(C)C)c(N)c3cc2C1	·	·	68	–	–	96
O=C(c1sc2ccccc2c1Cl)N1CCC2(CC1)OCCO2	–	–	46	–	–	–
